# ChEMBL document CHEMBL1143835, “Antipropionibacterial activity of BAL19403, a novel macrolide antibiotic” (2007)
# What was measured:
# Cutibacterium acnes [1] = experiment: Antibacterial activity against drug-resistant Propionibacterium acnes SW11 after 48 hrs by broth microdilution method; type: functional
# Method in brief: (§1)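 Broth microdilution MIC in Wilkins-Chalgren broth without lysed horse blood, following CLSI anaerobe guidelines. Plates were held in anaerobic jars with atmosphere generators (O2 <0.1% by 2.5 h, CO2 >15% by 24 h) at 35 to 37°C for 48 h. Growth was read with an illuminated plate reader and magnifying mirror.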
# Cutibacterium acnes [2] = experiment: Antibacterial activity against drug-resistant Propionibacterium acnes P429:1 (BC) after 48 hrs by broth microdilution method; type: functional; method in brief: as §1
# [3] = tested on: Streptococcus equi subsp. zooepidemicus; experiment: Antibacterial activity against Streptococcus equi subsp. zooepidemicus after 48 hrs by broth microdilution method; type: functional
# Staphylococcus aureus [4] = experiment: Antibacterial activity against borderline oxacillin-resistant Staphylococcus aureus after 20 to 24 hrs by broth microdilution method
# Cutibacterium acnes [5] = experiment: Antibacterial activity against drug-resistant Propionibacterium acnes EG3NS after 48 hrs by broth microdilution method; type: functional; method in brief: as §1
# Cutibacterium acnes [6] = experiment: Antibacterial activity against drug-resistant Propionibacterium acnes EG7NS after 48 hrs by broth microdilution method; type: functional; method in brief: as §1
# Corynebacterium jeikeium = experiment: Antibacterial activity against Corynebacterium jeikeium after 48 hrs by broth microdilution method; type: functional
# Method in brief: (§2)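 Broth microdilution per CLSI in cation-adjusted Mueller-Hinton broth supplemented with 0.5% (vol/vol) Tween 80. Plates incubated at 35°C in ambient air for 44 to 48 h, then read visually. MICs in μg/ml; a geometric mean MIC was calculated across the corynebacterial strains.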
# [7] = tested on: Propionibacterium granulosum; experiment: Antibacterial activity against drug-resistant Propionibacterium granulosum QK6/92 after 48 hrs by broth microdilution method
# Cutibacterium acnes [8] = experiment: MBC/MIC ratio of Propionibacterium acnes P95; type: functional
# Method in brief: (§3)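 MIC by CLSI broth microdilution in Wilkins-Chalgren broth in anaerobic jars (O2 <0.1%, CO2 >15%), read after 48 h at 35–37°C on an illuminated plate reader. For MBC, samples were plated onto Wilkins-Chalgren agar and incubated anaerobically for 72 h at 35–37°C before growth was scored.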
# [9] = tested on: Propionibacterium granulosum; experiment: Antibacterial activity against drug-resistant Propionibacterium granulosum NCTC-11865 after 48 hrs by broth microdilution method; type: functional; settings: Cutibacterium granulosum, NCTC-11865, 48 h; method in brief: as §1
# Staphylococcus aureus [10] = experiment: Antibacterial activity against methicillin-susceptible Staphylococcus aureus after 48 hrs by broth microdilution method; type: functional
# Cutibacterium acnes [11] = experiment: Antibacterial activity against drug-resistant Propionibacterium acnes D-04/97 after 48 hrs by broth microdilution method; type: functional; method in brief: as §1
# Cutibacterium acnes [12] = experiment: Antibacterial activity against drug-resistant Propionibacterium acnes GE46EB after 48 hrs by broth microdilution method; type: functional; method in brief: as §1
# Cutibacterium acnes [13] = experiment: Antibacterial activity against drug-resistant Propionibacterium acnes SP64E after 48 hrs by broth microdilution method; type: functional; method in brief: as §1
# Cutibacterium acnes [14] = experiment: Antibacterial activity against drug-resistant Propionibacterium acnes SW54EA after 48 hrs by broth microdilution method; type: functional; method in brief: as §1
# [15] = tested on: Corynebacterium minutissimum; experiment: Antibacterial activity against Corynebacterium minutissimum after 48 hrs by broth microdilution method; type: functional; method in brief: as §2
# Cutibacterium acnes [16] = experiment: Antibacterial activity against drug-resistant Propionibacterium acnes EG7NS after 72 hrs; type: functional
# Method in brief: (§4)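 MBC for P. acnes followed MIC assays by standard methodology. Samples were plated on Wilkins-Chalgren agar, incubated anaerobically in GENbox jars at 35 to 37°C, and examined for growth after 72 h.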
# Cutibacterium acnes [17] = experiment: Antibacterial activity against drug-resistant Propionibacterium acnes P401:5 after 48 hrs by broth microdilution method; type: functional; method in brief: as §1
# Streptococcus pyogenes = experiment: Antibacterial activity against Streptococcus pyogenes after 20 to 24 hrs by broth microdilution method
# Cutibacterium acnes [18] = experiment: Antibacterial activity against drug-resistant Propionibacterium acnes SW101CDA after 48 hrs by broth microdilution method; type: functional; method in brief: as §1
# Cutibacterium acnes [19] = experiment: Antibacterial activity against drug-resistant Propionibacterium acnes P95 after 48 hrs by broth microdilution method; type: functional; method in brief: as §1
# [20] = tested on: Staphylococcus epidermidis; experiment: Antibacterial activity against Staphylococcus epidermidis after 48 hrs by broth microdilution method; type: functional
# [21] = tested on: Corynebacterium diphtheriae; experiment: Antibacterial activity against Corynebacterium diphtheriae after 48 hrs by broth microdilution method; type: functional; method in brief: as §2
# Cutibacterium acnes [22] = experiment: Antibacterial activity against drug-resistant Propionibacterium acnes P95 after 72 hrs; type: functional; method in brief: as §4
# Cutibacterium acnes [23] = experiment: Antibacterial activity against drug-resistant Propionibacterium acnes P429:1 (SC) after 48 hrs by broth microdilution method; type: functional; method in brief: as §1
# [24] = tested on: Corynebacterium amycolatum; experiment: Antibacterial activity against Corynebacterium amycolatum after 48 hrs by broth microdilution method; type: functional; method in brief: as §2
# Cutibacterium acnes [25] = experiment: MBC/MIC ratio of Propionibacterium acnes SW3CD; type: functional; method in brief: as §3
# Cutibacterium acnes [26] = experiment: Antibacterial activity against drug-resistant Propionibacterium acnes SW10 after 48 hrs by broth microdilution method; type: functional; method in brief: as §1
# Cutibacterium acnes [27] = experiment: Antibacterial activity against drug-resistant Propionibacterium acnes SW17 after 48 hrs by broth microdilution method; type: functional; method in brief: as §1
# Cutibacterium acnes [28] = experiment: Antibacterial activity against drug-resistant Propionibacterium acnes P425:1 after 48 hrs by broth microdilution method; type: functional; method in brief: as §1
# Cutibacterium acnes [29] = experiment: Antibacterial activity against drug-resistant Propionibacterium acnes OK8/97 after 48 hrs by broth microdilution method; type: functional; method in brief: as §1
# Cutibacterium acnes [30] = experiment: Antibacterial activity against drug-resistant Propionibacterium acnes EG13NS after 48 hrs by broth microdilution method; type: functional; method in brief: as §1
# Cutibacterium acnes [31] = experiment: Antibacterial activity against drug-resistant Propionibacterium acnes FG7E after 48 hrs by broth microdilution method; type: functional; method in brief: as §1
# Cutibacterium acnes [32] = experiment: Antibacterial activity against drug-resistant Propionibacterium acnes P:413 after 48 hrs by broth microdilution method; type: functional; method in brief: as §1
# Cutibacterium acnes [33] = experiment: Antibacterial activity against drug-resistant Propionibacterium acnes GE4E after 48 hrs by broth microdilution method; type: functional; method in brief: as §1
# Cutibacterium acnes [34] = experiment: Antibacterial activity against drug-resistant Propionibacterium acnes SW101T after 48 hrs by broth microdilution method; type: functional; method in brief: as §1
# Cutibacterium acnes [35] = experiment: MBC/MIC ratio of Propionibacterium acnes EG7NS; type: functional; method in brief: as §3
# Cutibacterium acnes [36] = experiment: Antibacterial activity against drug-resistant Propionibacterium acnes SW16 after 48 hrs by broth microdilution method; type: functional; method in brief: as §1
# Cutibacterium acnes [37] = experiment: Antibacterial activity against drug-resistant Propionibacterium acnes P322:2 after 48 hrs by broth microdilution method; type: functional; method in brief: as §1
# Cutibacterium acnes [38] = experiment: Antibacterial activity against drug-resistant Propionibacterium acnes SW3CD after 48 hrs by broth microdilution method; type: functional; method in brief: as §1
# [39] = Antibacterial activity against Streptococcus dysgalactiae subsp. dysgalactiae after 48 hrs by broth microdilution method; type: functional
# Cutibacterium acnes [40] = experiment: Antibacterial activity against drug-resistant Propionibacterium acnes SW26 after 48 hrs by broth microdilution method; type: functional; method in brief: as §1
# Staphylococcus aureus [41] = experiment: Antibacterial activity against methicillin-resistant Staphylococcus aureus after 20 to 24 hrs by broth microdilution method
# Cutibacterium acnes [42] = experiment: Antibacterial activity against drug-resistant Propionibacterium acnes SW3CD after 72 hrs; type: functional; method in brief: as §4
# Cutibacterium acnes [43] = experiment: MBC/MIC ratio of Propionibacterium acnes SW101T; type: functional; method in brief: as §3
# Cutibacterium acnes [44] = experiment: Antibacterial activity against drug-resistant Propionibacterium acnes GE4E after 72 hrs; type: functional; method in brief: as §4
# Cutibacterium acnes [45] = experiment: Antibacterial activity against drug-resistant Propionibacterium acnes SW101T after 72 hrs; type: functional; method in brief: as §4
# Cutibacterium acnes [46] = experiment: MBC/MIC ratio of Propionibacterium acnes GE4E; type: functional; method in brief: as §3
compound,measurement,setting,value
CC[C@H]1OC(=O)[C@H](C)[C@@H](O[C@H]2C[C@@](C)(OC)[C@@H](O)[C@H](C)O2)[C@H](C)[C@@H](O[C@@H]2O[C@H](C)C[C@H](N(C)C)[C@H]2O)[C@](C)(O)C[C@@H](C)C(=O)[C@H](C)[C@@H](O)[C@]1(C)O [ERYTHROMYCIN],MIC,Cutibacterium acnes [1],0.125 µg/mL
same,MIC,Cutibacterium acnes [2],2 µg/mL
same,MIC,[3],0.14 µg/mL
same,MIC,Staphylococcus aureus [4],3.26 µg/mL
same,MIC,Cutibacterium acnes [5],≤ 0.06 µg/mL
same,MIC,Cutibacterium acnes [6],≤ 0.06 µg/mL
same,MIC,Corynebacterium jeikeium,1.47 µg/mL
same,MIC,[7],0.5 µg/mL
same,Ratio,Cutibacterium acnes [8],>8
same,MIC,[9],0.125 µg/mL
same,MIC,Staphylococcus aureus [10],3.26 µg/mL
same,MIC,Cutibacterium acnes [11],≤ 0.06 µg/mL
same,MIC,Cutibacterium acnes [12],> 512 µg/mL
same,MIC,Cutibacterium acnes [13],> 512 µg/mL
same,MIC,Cutibacterium acnes [14],> 512 µg/mL
same,MIC,[15],1.47 µg/mL
same,MBC,Cutibacterium acnes [16],> 32 µg/mL
same,MIC,Cutibacterium acnes [17],2 µg/mL
same,MIC,Streptococcus pyogenes,0.32 µg/mL
same,MIC,Cutibacterium acnes [18],> 512 µg/mL
same,MIC,Cutibacterium acnes [19],4 µg/mL
same,MIC,[20],3 µg/mL
same,MIC,[21],1.47 µg/mL
same,MBC,Cutibacterium acnes [22],> 32 µg/mL
same,MIC,Cutibacterium acnes [23],4 µg/mL
same,MIC,[24],1.47 µg/mL
same,Ratio,Cutibacterium acnes [25],>=2
same,MIC,Cutibacterium acnes [26],≤ 0.06 µg/mL
same,MIC,Cutibacterium acnes [27],≤ 0.06 µg/mL
same,MIC,Cutibacterium acnes [28],> 512 µg/mL
same,MIC,Cutibacterium acnes [29],0.125 µg/mL
same,MIC,Cutibacterium acnes [30],≤ 0.06 µg/mL
same,MIC,Cutibacterium acnes [31],> 512 µg/mL
same,MIC,Cutibacterium acnes [32],≤ 0.06 µg/mL
same,MIC,Cutibacterium acnes [33],> 512 µg/mL
same,MIC,Cutibacterium acnes [34],> 512 µg/mL
same,Ratio,Cutibacterium acnes [35],>=533
same,MIC,Cutibacterium acnes [36],≤ 0.06 µg/mL
same,MIC,Cutibacterium acnes [37],> 512 µg/mL
same,MIC,Cutibacterium acnes [38],≤ 0.06 µg/mL
same,MIC,[39],0.09 µg/mL
same,MIC,Cutibacterium acnes [40],≤ 0.06 µg/mL
same,MIC,Staphylococcus aureus [41],3.26 µg/mL
same,MBC,Cutibacterium acnes [42],0.125 µg/mL
CN(C)[C@@H]1C(O)=C(C(N)=O)C(=O)[C@@]2(O)C(O)=C3C(=O)c4c(O)cccc4[C@@](C)(O)[C@H]3C[C@@H]12 [TETRACYCLINE],Ratio,Cutibacterium acnes [43],>1
same,MIC,Cutibacterium acnes [1],2 µg/mL
same,MIC,Cutibacterium acnes [2],1 µg/mL
same,MIC,[3],8 µg/mL
same,MIC,Staphylococcus aureus [4],3.17 µg/mL
same,MIC,Cutibacterium acnes [5],0.5 µg/mL
same,MIC,Cutibacterium acnes [6],≤ 0.06 µg/mL
same,MIC,Corynebacterium jeikeium,5.16 µg/mL
same,MIC,[7],1 µg/mL
same,Ratio,Cutibacterium acnes [8],>64
same,MIC,[9],0.5 µg/mL
same,MIC,Staphylococcus aureus [10],3.17 µg/mL
same,MIC,Cutibacterium acnes [11],1 µg/mL
same,MIC,Cutibacterium acnes [12],1 µg/mL
same,MIC,Cutibacterium acnes [13],1 µg/mL
same,MIC,Cutibacterium acnes [14],0.5 µg/mL
same,MIC,[15],5.16 µg/mL
same,MBC,Cutibacterium acnes [16],> 32 µg/mL
same,MIC,Cutibacterium acnes [17],32 µg/mL
same,MBC,Cutibacterium acnes [44],> 32 µg/mL
same,MIC,Streptococcus pyogenes,3.25 µg/mL
same,MIC,Cutibacterium acnes [18],≤ 0.06 µg/mL
same,MIC,Cutibacterium acnes [19],0.5 µg/mL
same,MIC,[20],7.55 µg/mL
same,MIC,[21],5.16 µg/mL
same,MBC,Cutibacterium acnes [22],32 µg/mL
same,MIC,Cutibacterium acnes [23],≥ 32 µg/mL
same,MIC,[24],5.16 µg/mL
same,Ratio,Cutibacterium acnes [25],>32
same,MIC,Cutibacterium acnes [26],0.5 µg/mL
same,MIC,Cutibacterium acnes [27],0.25 µg/mL
same,MIC,Cutibacterium acnes [28],16 µg/mL
same,MIC,Cutibacterium acnes [29],0.5 µg/mL
same,MIC,Cutibacterium acnes [30],1 µg/mL
same,MIC,Cutibacterium acnes [31],32 µg/mL
same,MIC,Cutibacterium acnes [32],16 µg/mL
same,MIC,Cutibacterium acnes [33],2 µg/mL
same,MBC,Cutibacterium acnes [45],> 32 µg/mL
same,MIC,Cutibacterium acnes [34],32 µg/mL
same,Ratio,Cutibacterium acnes [35],>=533
same,MIC,Cutibacterium acnes [36],0.25 µg/mL
same,MIC,Cutibacterium acnes [37],32 µg/mL
same,MIC,Cutibacterium acnes [38],1 µg/mL
same,MIC,[39],4.58 µg/mL
same,MIC,Cutibacterium acnes [40],0.5 µg/mL
same,MIC,Staphylococcus aureus [41],3.17 µg/mL
same,Ratio,Cutibacterium acnes [46],>16
same,MBC,Cutibacterium acnes [42],> 32 µg/mL
